Reference: the M2OR odorant receptor database

Biological target: T1, OR2M3 (Homo sapiens) (UniProt Q8NG83)
T1 sequence (whole entry): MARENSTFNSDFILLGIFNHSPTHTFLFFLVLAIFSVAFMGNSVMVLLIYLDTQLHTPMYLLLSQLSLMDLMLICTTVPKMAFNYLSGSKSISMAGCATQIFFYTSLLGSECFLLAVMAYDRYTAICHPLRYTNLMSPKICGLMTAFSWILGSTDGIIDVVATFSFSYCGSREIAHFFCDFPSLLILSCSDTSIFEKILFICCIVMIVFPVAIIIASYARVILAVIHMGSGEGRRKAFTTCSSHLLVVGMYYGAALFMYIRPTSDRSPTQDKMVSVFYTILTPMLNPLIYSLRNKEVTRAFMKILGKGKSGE
Conditions: stereoisomer not certain
In short: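 Transient luciferase assays in mammalian cell lines were common, though methods varied by source. The values come from published papers and their supplementary material, with extra details from the original authors when needed. Responsive refers to a measured signal the original authors judged statistically different from baseline, and non-responsive (inactive) to the remainder.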

SMILES	odorant receptor agonist call;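 note: active if original authors judged signal statistically different from baseline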
CC(C)CO	inactive
C=C(C)c1ccc(C)cc1	inactive
CCCCC(C)CCC(=O)O (configuration not stated)	inactive
SCc1cccs1	inactive
CSC	inactive
CCO	inactive
CC(=O)C=CC1=C(C)CCCC1(C)C	inactive
CCC(=O)C(C)S (configuration not stated)	inactive
CCC(=O)C1=NCCC1	inactive
CCCCC=CC=CC=O	inactive
SCCc1ccccc1	inactive
CC(C)CCO	inactive
CCCCCCCC(=O)[O-].[H+]	inactive
Cc1cccc(O)c1	inactive
C=Cc1ccc(O)cc1	inactive
CC(S)C(C)CO (configuration not stated)	active
Cc1cccc(C)c1O	inactive
CSSSC	inactive
CC(=O)c1ccc(C)cc1	inactive

SMILES	odorant receptor agonist call;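 note: active if original authors judged signal statistically different from baseline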
CCOC(=O)C(C)CC (configuration not stated)	inactive
Cc1ccc(O)cc1	inactive
CCC=O	inactive
CCC(C)C=O (configuration not stated)	inactive
CCCCCCOC(C)=O	inactive
CCc1ccc(O)cc1	inactive
CC(=O)OCCc1ccccc1	inactive
CC1=CCC(C(C)(C)S)CC1 (configuration not stated)	inactive
CSCCCO	inactive
CCCCCc1ccccn1	inactive
CCCSSSCCC	inactive
CSSc1ccoc1C	inactive
COC1=C(C)OC(C)C1=O (configuration not stated)	inactive
CCCCCCCCC1CCC(=O)O1 (configuration not stated)	inactive
CCc1cccc(O)c1	inactive
Cc1occc(=O)c1O	inactive
CCCC(O)CC(=O)OCC (configuration not stated)	inactive
CCCC(=O)OCC	inactive
